# Assay outcomes: PubChem, several laboratories
# B2AR ag – agonists of human beta-2 adrenergic receptor inducing internalization; P07550; Am2.2-beta2AR cells, FAP receptor internalization, flow cytometry; response, % (no concentration beside the values); hit rate 0.43% among 340,000;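 active means response above a set limit, near 3 SD of response in nonfluorescent compounds, cut at about 42% in these data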
# Target sequence (P07550 whole entry, looked up): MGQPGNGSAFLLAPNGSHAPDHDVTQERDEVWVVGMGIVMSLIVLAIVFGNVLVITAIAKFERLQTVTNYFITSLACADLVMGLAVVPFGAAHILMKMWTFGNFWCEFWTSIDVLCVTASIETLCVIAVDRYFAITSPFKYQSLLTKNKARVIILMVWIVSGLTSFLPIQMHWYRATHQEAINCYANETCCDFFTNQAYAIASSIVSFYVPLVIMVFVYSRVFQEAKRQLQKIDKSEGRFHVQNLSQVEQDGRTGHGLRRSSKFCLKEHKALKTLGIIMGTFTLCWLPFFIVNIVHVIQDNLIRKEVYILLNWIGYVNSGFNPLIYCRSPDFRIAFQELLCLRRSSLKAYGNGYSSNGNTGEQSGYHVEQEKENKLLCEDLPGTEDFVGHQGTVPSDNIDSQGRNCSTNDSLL
# Mdm2 MdmX PPI – human Mdm2/MdmX binding inhibition | AID 485346 | hit rate 3% among 330,000 | O15151+Q00987 | inhibition, % at 8 µM | SaOS-2 split-luciferase Mdm2/MdmX complementation, luminescence;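 active means inhibition of at least 50% at 8 µM in the primary screen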
# XBP1 UPR activ – adaptive UPR (XBP1) activation; hit rate 0.33% among 330,000; AID 463104; activation, % at 20 µM; CHO-XBP1 luciferase reporter, IRE1-XBP1 UPR activation, luminescence; percent of tunicamycin response, DMSO as zero;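 active means versus positive control, 20 µM dose yields 30% or more activation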
#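 Material – CHO cell line with stable XBP1 luciferase reporter · Buffer or medium – F12 plus 10% FBS · Compound – single point, 20 µM final compound, 1% DMSO · Schedule – 16-18 h cell attachment at 37 °C, then 6 h compound exposure · Signal – Steady-Glo luminescence read · Benchmarks – high control tunicamycin 10 µg/mL final, low control DMSO vehicle only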
# UPR CHOP act – activators of apoptotic arm of unfolded protein response (CHOP); CHO-CHOP luciferase reporter, UPR activation, luminescence; percent of tunicamycin response over DMSO baseline; activation, % at 10 µM; hit rate 0.34% among 330,000;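 active means at 10 µM dose, activation of 40% or more, normalized to positive control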
#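 System: CHO CHOP reporter cells. Amount: 500 cells per well. Buffer or medium: F12 medium, 10% FBS. Compound dosing: one dose, 10 µM in 0.5% DMSO. Incubation: 6 h compound exposure at 37 °C after overnight seeding. Technique: Steady-Glo luciferase luminescence. Benchmarks: tunicamycin and DMSO controls.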
# Mdm2 ligase inh – blocks human Mdm2 ubiquitin ligase activity. signal enhancement, % at 5 µM. cell-based MDM2 ubiquitination luciferase reporter, 2 h; 0 = plate control, 100 = twice control, blank-subtracted. hit rate 0.11% among 210,000. Q00987. AID 1230;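 active means signal enhancement of 30% or more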;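 further: luminescence tracks abundance of the self-degrading MDM2-luciferase fusion protein; higher signal means inhibition of MDM2 E3 ligase activity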
#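 Assay system: stable mammalian line carrying autodegrading MDM2–luciferase fusion reporter; amount: 2000 cells seeded into each well; buffer or medium: DMEM; benchmarks: plate control and blank wells; signal: luciferase luminescence; timing: 2 h compound exposure at 37 °C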
# Dynein transport – dynein cargo transport inhibition; 3617.4 mouse cells, GR-EGFP nuclear translocation imaging; test concentration mostly 20 µM; stimulated with dexamethasone, 1 µM; stronger effect = lower value; z-score, hits read low; hit rate 0.47% among 220,000;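 active means plate z-score of nuclear minus cytoplasmic receptor signal below a set negative limit, without overly bright fluorescence or cell loss, cut at about -3.5 in these data, passing the limit was not always enough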;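 further: z-score of nuclear minus cytoplasmic ring GR-EGFP intensity difference per well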
#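 Buffer or medium: Induction medium lacking tetracycline, stripped serum | Also added: Dexamethasone agonist, 1.0 µM final, for 30 min | Timing: 48 h induction, 1 h compound, 30 min dex at 37 °C | Detection: Formaldehyde fixation, Hoechst nuclear stain, 10x automated fluorescence imaging | Measure: Nuclear versus cytoplasmic GR-EGFP signal, averaged per well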
# Mdm2-MdmX conf – human Mdm2/MdmX binding inhibition, confirmed; shares compounds with Mdm2 MdmX PPI; luminescent assay; inhibition, % at 8 µM; hit rate 55% among 10,000; AID 489028; in the data active means inhibition above about 40%
# FLuc counter – full-length luciferase inhibition in Mdm2/MdmX counter-screen. shares compounds with Mdm2 MdmX PPI. SaOS-2 full-length luciferase counterscreen, luminescence. inhibition, % at 8 µM. hit rate 77% among 6,200;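 active means mean inhibition at 8 µM reaching about 37%, which flags the compound as non-specific, limit read from the data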;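 further: p53-null SaOS-2 cells with luciferase driven by a doxycycline-inducible promoter; compound on cells about two nights before reading with doxycycline added after day one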
# Numbers stand for hits; 0 = inactive; - = not tested or not shown. Hits are enriched below; roughly 3.7% of the tested compounds scored in any of these assays.
SMILES,B2AR ag,Mdm2 MdmX PPI,XBP1 UPR activ,UPR CHOP act,Mdm2 ligase inh,Dynein transport,Mdm2-MdmX conf,FLuc counter
Cc1ccccc1Nc1nnc(SCC(=O)NC(=O)Nc2ccc3c(c2)OCCO3)s1,-,0,0,0,0,0,-,-
COc1ccc(C/C(N)=N/OC(=O)c2ccc(Cl)cc2)cc1,0,0,0,0,0,0,-,-
Cc1ccc(Cc2c(C)c(C#N)c3[nH]c4ccccc4n3c2=O)cc1,0,65,0,0,0,0,55,0
CNC(=O)c1nc(C)c(C2(C)CC(c3cccc([N+](=O)[O-])c3)=NO2)s1 (stereo unspecified),0,53,0,0,0,0,43,57
Cc1ccc(NC(=O)c2cc(N3CCOCC3)nc3ccccc23)cc1,0,55,0,0,0,0,0,45
O=C(COc1ccccc1)NCC(=O)N/N=C/c1ccc(Cl)cc1,0,0,0,0,-,-,-,-
O=C(Cn1c2ccccc2c(=O)c2ccccc21)N/N=C/c1ccc(N2CCCC2)c([N+](=O)[O-])c1,0,-,-,-,0,0,-,-
COc1ccccc1C1CCCN1Cc1nc(-c2ccc(C)s2)oc1C (stereo unspecified),0,75,0,0,0,0,66,52
CC(C)(C)c1nnc(N/N=C/c2ccccc2O)n(N)c1=O,0,59,0,0,-,0,82,0
CCOC(=O)c1sc(NC(=O)Nc2ccc(Cl)cc2)cc1C,0,75,0,0,0,0,86,55
FC(F)(F)c1nnc2c(Sc3ccccn3)nc3ccccc3n12,0,0,0,0,0,0,-,-
CC(=O)c1ccc(Nc2nc3ccccc3nc2NS(=O)(=O)c2cccs2)cc1,0,59.7,0,0,-,-,0,-
CC(=O)Nc1ccc(OC(=O)N2CCCC2)cc1,0,0,0,0,-,-,-,-
O=C1N/C(=N\N=C\c2cccnc2)SC1Cc1ccc(SC(F)F)cc1 (stereo unspecified),0,64,0,0,0,0,72,44
COc1ccccc1OCCNc1ccc(S(=O)(=O)N2CCCC2)cn1,0,0,0,0,-,-,-,-
CCCN(CC(=O)Nc1ccccc1OC)C(=O)CSC(=S)N1CCCC1,0,0,0,0,-,-,-,-
CCCC(=O)NC(c1ccc(Cl)cc1Cl)c1ccc2cccnc2c1O (stereo unspecified),0,81.1,0,0,-,-,84.7,54.8
O=C(Cc1sc(-c2ccccc2Cl)nc1-c1ccccc1)Nc1ccccc1,0,72,0,0,-,0,0,-
CCCCC(CC)C(=O)O (stereo unspecified),0,0,0,0,-,-,-,-
Oc1c(CN2CCCCC2)cc(COCc2ccccc2)c2cccnc12,0,52,0,0,0,0,49,44
COc1ccc(C[C@H]2CN3C(=NC[C@@H]3Cc3ccccc3)N2C[C@H](C)NC(=O)CCC2CCCCC2)cc1,-,67.6,0,0,0,0,47.7,71.7
O=C(c1n[nH]c2ccccc12)N1CCN(S(=O)(=O)c2ccc(Cl)cc2)CC1,0,0,0,0,-,-,-,-
C=CCn1ccc(O)c(Cc2ccc(Cl)cc2)c1=O,0,0,0,0,-,-,-,-
COc1ccc(CCNC(=O)CCc2cc(OC)c(OC)c(OC)c2)cc1OC,0,0,0,0,-,-,-,-
CCCCN(CC)CCCNC(=S)Nc1ccc2nc(N3CCN(C)CC3)cc(C)c2c1,0,56.2,0,0,0,0,0,-
SMILES,B2AR ag,Mdm2 MdmX PPI,XBP1 UPR activ,UPR CHOP act,Mdm2 ligase inh,Dynein transport,Mdm2-MdmX conf,FLuc counter
Cc1cc(SCC(=O)c2cccc([N+](=O)[O-])c2)nc(=O)[nH]1,0,-,-,-,-,-,-,-
O=C(NCc1ccco1)/C(=C/c1cccc(C(F)(F)F)c1)c1nc2ccccc2[nH]1,0,82.7,0,0,0,0,83.6,37.9
CCN1CCN(Cc2ccc(NC(=O)c3cc(NC(=O)c4cc(C)on4)cc(OC)c3)cc2C(F)(F)F)CC1,0,91,0,0,-,-,0,46
Cc1ccc([N+](=O)[O-])cc1N=Nc1c(C)[nH]n(C(N)=S)c1=O,0,0,0,0,-,-,-,-
CCN1C(=O)[C@H]2[C@@H](c3ccc(-c4ccccc4)c(OC)c3)N[C@@](Cc3ccccc3)(C(=O)OC)[C@H]2C1=O,0,0,0,0,-,-,-,-
O=C1/C(=C/c2ccccc2)Nc2ccccc21,0,0,0,0,0,0,-,-
O=C(CC1CS(=O)(=O)CC1CC(=O)Nc1ccc2c(c1)OCCO2)Nc1ccc2c(c1)OCCO2 (stereo unspecified),0,63,0,0,0,0,77,90
Cc1[nH]c2ccccc2c1/C=N/NC(=O)C1CC1(c1ccccc1)c1ccccc1 (stereo unspecified),0,65,0,0,0,0,48,89
Cc1nnc(NCc2n[nH]c(=O)c3ccccc23)c2ccccc12,0,75,0,0,0,0,0,-
COc1ccc(CCNc2c(C)c(C)nc3ncnn23)cc1,0,50.4,0,0,0,0,46.0,69.2
Cc1cc(C)c(NC(=O)Cn2nnc(C(=O)NCc3cccs3)c2N)c(C)c1,0,0,0,0,0,0,-,-
COc1cc2oc(=O)cc(-c3ccc(-c4ccc(CO)cc4)cc3)c2c(OC)c1OC,0,68,0,0,-,-,64,48
N=c1c(C(=O)NCCc2ccccc2)cc2c(=O)n3ccccc3nc2n1CC1CCCO1 (stereo unspecified),0,0,0,0,-,-,-,-
CCCCC(=O)NC(c1ccc(Cl)cc1)c1ccc2cccnc2c1O (stereo unspecified),0,77.1,0,0,-,-,85.8,0
COC(=O)c1ccc(C2c3c(n[nH]c3C)C(=O)N2c2ccc(C)cc2)cc1 (stereo unspecified),0,74,0,0,0,0,47,43
CC[N+](C)(C)CC/C=C1/c2ccccc2Sc2ccc(Cl)cc21,0,0,0,0,0,0,-,-
Fc1ccc(/C=C2\CCCC3=C2Nc2ncnn2C3c2ccc(F)cc2)cc1 (stereo unspecified),0,99,0,0,0,0,47,0
Cc1ccc(S(=O)(=O)c2nc(-c3ccccc3Br)oc2N(C)C)cc1,0,0,0,0,-,-,-,-
Cn1c(/C=C/c2ccc(Br)cc2)c([N+](=O)[O-])c(=O)n(C)c1=O,0,84,0,0,-,-,52,0
COc1ccc(-c2n[nH]c(C(F)(F)F)c2-c2cc3ccccc3o2)c(O)c1,0,81,0,0,0,0,43,47
CN(C(=O)c1ccc(NC(=O)Cc2ccc(NC(=O)C3CCN(C(=O)C4CCCC4)CC3)cc2)cc1)C1CC1,0,0,0,0,-,-,-,-
Cc1ccn2c(=O)nc(SCC(=O)N3CCCCC3)nc2c1,0,0,0,0,-,-,-,-
